ChEMBL document CHEMBL2029282, “Synthesis and characterization of 2'-C-Me branched C-nucleosides as HCV polymerase inhibitors” (Bioorg Med Chem Lett, 2012)

Assays:
Hepatitis C virus [1] = assay: Antiviral activity against HCV genotype 1b infected in human HuH7 cells assessed as cytoprotection after 24 hrs; format: functional, organism-based, Hepacivirus hominis; settings: Huh-7, 24 h
Hepatitis C virus [2] = assay: Inhibition of HCV genotype 1b NS5B after 90 mins; set-up: species or system Hepatitis C virus subtype 1b; settings: 1.5 h
adenosine deaminase = assay: Stability of the compound assessed as compound remaining at 10 uM after 60 mins in presence of bovine adenosine deaminase; format: ADME; settings: cattle, read-out: Stability
In short: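 Nucleosides (10 µM) were incubated at 37 °C with 0.0125 U/mL bovine adenosine deaminase in 0.01 M potassium phosphate pH 6.0 and sampled over 1 h. Reactions were quenched with ice-cold methanol containing 0.2% formic acid. Nucleoside was quantified by LC with triple-quadrupole MS in positive-ion MRM mode, and percent remaining taken at 60 min. Values are the mean of 2 independent experiments in duplicate.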

[3] = Cytotoxicity against human HuH7 cells after 24 hrs by MTS assay; format: cell-based, Huh-7
Huh-7 = assay: Prodrug activation in human HuH7 cells assessed as compound triphosphate form at 10 uM after 24 hrs; settings: huh-7, 24 h
Hepatocyte = assay: Prodrug activation in primary human hepatocytes assessed as compound triphosphate form at 10 uM after 1 hr; format: cell-based
In short: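 Primary human hepatocytes from two donors were grown confluent (0.88×10^6 cells/well) in Williams E medium with supplement. Cells were exposed to compound (10 µM) for 1 h, then drug-free medium for 23 h, and sampled during and after exposure. Cells were extracted in 70% methanol, dried, and resuspended in 1 mM ammonium phosphate pH 8.5. Triphosphate was quantified by LC/MS/MS. Two independent experiments were run in duplicate.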

Rattus norvegicus [4] = assay: Prodrug activation in Sprague-Dawley rat liver assessed as compound triphosphate form at 5 mg/kg, po after […]; format: organism-based; set-up: dose 5 mg/kg, route oral; settings: in vivo
In short: (§1)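 Groups of 12 Golden Syrian hamsters or Sprague–Dawley rats were dosed orally with nucleoside in water. Doses were 20 or 10 mg/kg in hamsters and 2 or 5 mg/kg in rats. Livers were harvested under isoflurane at 1, 4, 8 and 12 h and snap-frozen. Homogenate supernatant was dried, reconstituted in 1 mM ammonium phosphate pH 7.0, and triphosphate measured by LC/MS/MS, with endogenous ATP checked for stability. Values are mean±SD from 3 livers per time point.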

[5] = Elimination half life in beagle dog plasma at 0.5 mg/kg, iv after 24 hrs by LC-MS/MS analysis; format: ADME, organism-based, Canis lupus familiaris; set-up: dose 0.5 mg/kg, route intravenous
In short: (§2)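 Groups of 3 non-naive male beagle dogs received one dose as a solution in 5/5/5/85 ethanol/[…]/polyethylene glycol/50 mM aqueous citrate buffer (pH 3.3). Dosing was either 0.5 mg/kg by IV infusion or 1 mg/kg orally. EDTA-K3 plasma was sampled over 24 h, precipitated with acetonitrile (60% final), dried, reconstituted in 20% acetonitrile, and analysed by LC/MS/MS in positive-ion MRM mode.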

[6] = Oral bioavailability in Sprague-Dawley rat; format: ADME, organism-based; settings: in vivo
[7] = Plasma clearance in beagle dog at 0.5 mg/kg, iv after 24 hrs by LC-MS/MS analysis; format: ADME, organism-based, Canis lupus familiaris; set-up: dose 0.5 mg/kg, route intravenous; in short: as §2
[8] = Oral bioavailability in beagle dog at 1 mg/kg; format: ADME, organism-based, Canis lupus familiaris; settings: in vivo; in short: as §2
Syrian golden hamster [9] = assay: Prodrug activation in Golden Syrian hamster liver assessed as compound triphosphate form at 10 mg/kg, po […]; format: organism-based, Mesocricetus auratus; set-up: dose 10 mg/kg, route oral; settings: in vivo; in short: as §1
[10] = Volume of distribution in beagle dog at 0.5 mg/kg, iv after 24 hrs by LC-MS/MS analysis; format: ADME, organism-based, Canis lupus familiaris; set-up: dose 0.5 mg/kg, route intravenous; settings: in vivo; in short: as §2
[11] = Plasma clearance in rat; format: ADME, organism-based
Rattus norvegicus [12] = assay: Prodrug activation in Sprague-Dawley rat liver assessed as compound triphosphate form at 2 mg/kg, po after 4 to 24 hrs; format: organism-based; set-up: dose 2 mg/kg, route oral; settings: in vivo
Syrian golden hamster [13] = assay: Prodrug activation in Golden Syrian hamster liver assessed as compound triphosphate form at 20 mg/kg, po after 4 to 24 hrs; format: organism-based, Mesocricetus auratus; set-up: dose 20 mg/kg, route oral; settings: in vivo

| SMILES | EC50 (Hepatitis C virus [1]) | IC50 (Hepatitis C virus [2]) | remaining at 1 h, 10 µM (adenosine deaminase) | CC50 at 24 h [3] | also measured |
| --- | --- | --- | --- | --- | --- |
| C[C@@]1(O)[C@H](O)[C@@H](CO)O[C@H]1c1cnc2c(N)ncnn12 | 1.28 µM | 2.1 µM | 55% | > 89 µM |  |
| C[C@@]1(O)[C@H](O)[C@@H](CO)O[C@H]1c1ccc2c(N)ncnn12 | 1.98 µM | 0.31 µM | 100% | 85 µM | Drug metabolism (Huh-7): Not Active; Drug metabolism (Hepatocyte): Active; Drug metabolism (Rattus norvegicus [4]): Active; half-life [5]: > 7 h; bioavailability [6]: 50%; clearance [7]: 0.4 L/h/kg; bioavailability [8]: 70%; Drug metabolism (Syrian golden hamster [9]): Active; Vd [10]: 1.66 L/kg |
| C[C@@]1(O)[C@H](O)[C@@H](CO)O[C@H]1c1cnc2c(=O)[nH]c(N)nn12 | > 89 µM | 0.19 µM |  | > 89 µM |  |
| C[C@@]1(O)[C@H](O)[C@@H](CO)O[C@H]1c1c[nH]c(N)nc1=O | > 89 µM | 13.4 µM |  | > 89 µM |  |
| C[C@@]1(O)[C@H](O)[C@@H](CO)O[C@H]1n1ccc(=O)[nH]c1=O | 15.2 µM | 1.32 µM |  | > 89 µM |  |
| C[C@@]1(O)[C@H](O)[C@@H](CO)O[C@H]1c1c[nH]c(=O)[nH]c1=O | > 89 µM | 13.4 µM |  | > 89 µM |  |
| CC(C)(C)C(=O)SCCOP(=O)(OCCSC(=O)C(C)(C)C)OC[C@H]1O[C@@H](n2cnc3c(=O)[nH]c(N)nc32)[C@](C)(O)[C@@H]1O | 0.05 µM |  |  |  |  |
| CC(C)(C)C(=O)SCCOP(=O)(OCCSC(=O)C(C)(C)C)OC[C@H]1O[C@@H](c2cnc3c(=O)[nH]c(N)nn23)[C@](C)(O)[C@@H]1O | 9.54 µM |  |  |  |  |
| C[C@@]1(O)[C@H](O)[C@@H](CO)O[C@H]1n1ccc(N)nc1=O | 4.07 µM | 0.73 µM |  | > 89 µM |  |
| C[C@@]1(O)[C@H](O)[C@@H](CO)O[C@H]1n1cnc2c(N)ncnc21 | 0.35 µM | 6.83 µM | 94% | 66 µM | clearance [11]: > 12 L/h/kg |
| C[C@@]1(O)[C@H](O)[C@@H](CO)O[C@H]1n1cnc2c(=O)[nH]c(N)nc21 [2'-B-METHYL-GUANOSINE] | 3.25 µM | 0.25 µM |  | > 89 µM |  |
| C[C@@]1(O)[C@H](O)[C@@H](CO)O[C@H]1n1ccc2c(N)ncnc21 [BETA-2'-C-METHYL-7-DEAZA-ADENOSINE] | 0.08 µM | 0.3 µM | 98% | > 89 µM | Drug metabolism (Rattus norvegicus [12]): Active; Drug metabolism (Syrian golden hamster [13]): Active |
